High-throughput results deposited in PubChem BioAssay by several laboratories.
Most compounds without a hit are left out; they make up all but 2% or so of the library.
NR2E3 ag-1 – inhibitors of NR2E3-RetCOR corepressor binding, primary screen, NR2E3 agonist project, biochemical, TR-FRET, GST-NR2E3, biotin-RetCOR; 0.12% of 320,000 active; 1536-well; inhibition of corepressor binding, % at 4.78 µM;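 active = percent inhibition above the cutoff of mean plus 3 SD of all tested compounds, set per screening campaign, cut at about 20% in these data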;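 also: 0% = DMSO wells and 100% = biotin wells as full block of FRET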
Target sequence (Q9Y5X4 whole entry, looked up): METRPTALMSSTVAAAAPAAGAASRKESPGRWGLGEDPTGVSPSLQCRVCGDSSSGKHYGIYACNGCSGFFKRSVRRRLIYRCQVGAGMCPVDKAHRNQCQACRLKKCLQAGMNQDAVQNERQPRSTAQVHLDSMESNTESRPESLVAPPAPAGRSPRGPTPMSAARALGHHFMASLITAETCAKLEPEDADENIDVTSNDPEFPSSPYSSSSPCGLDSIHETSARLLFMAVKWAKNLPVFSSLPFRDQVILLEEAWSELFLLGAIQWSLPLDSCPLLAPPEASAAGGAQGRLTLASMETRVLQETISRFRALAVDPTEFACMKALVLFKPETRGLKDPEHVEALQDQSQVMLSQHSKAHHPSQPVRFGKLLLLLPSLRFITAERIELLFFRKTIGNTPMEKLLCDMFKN
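Material: NR2E3–RetCOR corepressor complex / Incubation: Compound–protein incubation for 5 h at 4 °C / Dosing: compound at 4.8 µM, single dose / Detection: time-resolved FRET / Benchmarks: high control biotin, low control 0.6% DMSO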
Myeloid diff MLP – induction of myeloid progenitor differentiation, primary screen, cell-based, flow cytometry, MLPCN library; ER-HoxA9 myeloid progenitors, lysozyme-GFP differentiation; calls only at 10 µM; 1% of 360,000 active;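 active = normalized GFP-positive differentiation at or above the plate's own cutoff, the solvent-only control mean plus 3 SD; inconclusive = no clear call, values can overlap the other calls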;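 also: cells exposed to compound for four days before flow analysis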
T cell HTS – modulators of CD8 T cell-vesicle binding, primary screen, mouse 2C CD8+ T cells, flow cytometry | 2C CD8+ T cell-vesicle binding; active compounds read low | response (vesicle binding), % at 7 µM | 0.068% of 330,000 active | AID 2052, 2009;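 active = response, share of CD8 T cells binding vesicles, and their 90th percentile fluorescence all below set limits, cut at about 80% in these data, passing the limit was not always enough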;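 also: values below 100% mean blocked vesicle binding to the CD8+ T cells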
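Read-out – percent CD8+ FL2 mean versus row control · System – murine 2C transgenic CD8+ T lymphocytes · Times – 1.5 h cell–vesicle binding at 37 °C, then 20 min icy labelling · Control set – naked vesicles low, QL9 vesicles with vehicle high · Detection – cytometric PE anti-B7-1 and Alexa647 anti-CD8 signals after 1% paraformaldehyde fixation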
NR2E3 ag-2 – NR2E3 agonists in two-hybrid cells, primary screen, cell-based, luminescence, CHO-S, Gal4-NCOR/VP16-NR2E3; luciferase; Photoreceptor-specific nuclear receptor (Homo sapiens), Q9Y5X4; 0.35% of 360,000 active; inhibition of corepressor binding, % at 3.98 µM;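 active = inhibition above the mean of all tested compounds plus 3 SD, cut at about 70% in these data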;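 also: 0% = DMSO with NR2E3 transfected cells and 100% = cells lacking NR2E3 construct; higher means lower luciferase signal from less NR2E3 corepressor binding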
FXN GAA850 act – FXN promoter activators, primary screen, cell-based, luciferase luminescence, HEK293 lucGAA850. HEK293 lucGAA850 FXN promoter luciferase reporter, 24 h; percent of 10 µM SAHA response. 0.56% of 360,000 active. activation, % at 6 µM;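 active = activation above the average of all compounds screened plus 3 SD, cutoff fixed separately per campaign, cut at about 7.5% in these data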;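 also: 0% = DMSO wells and 100% = 10 µM SAHA wells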
GAA30 counter – GAA30 FXN promoter activators, confirmation, counter-screen for GAA850 frataxin promoter activator project, cell-based, luminescence, HEK293, lucGAA30, triplicate | 66% of 1,900 active | activation, % at 6 µM | AID 588350, 2011 | HEK293 lucGAA30 FXN promoter luciferase, 24 h; DMSO = 0%, 5 µM ipriflavone = 100% | shares compounds with FXN GAA850 act;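 active = mean activation above the mean of solvent-only control wells plus 3 SD, cut at about 22% in these data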;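 also: counterscreen of GAA850 promoter hits where activity marks nonselective or luminescence artifacts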
FXN GAA850 conf – FXN GAA850 promoter activators in reporter cells, confirmation, cell-based, luminescence, HEK293 lucGAA850, triplicate; activation, % at 6 µM; 86% of 1,900 active; HEK293 lucGAA850 FXN promoter luciferase reporter, 24 h; 100% = activation by SAHA; shares compounds with FXN GAA850 act; AID 588351, 2011;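 active = mean activation above a set limit taken from the primary screen, cut at about 8% in these data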;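 also: 0% = DMSO wells and 100% = 10 µM SAHA wells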
Numbers without * were called inactive; i = inactive; ? = inconclusive; . = no result given; + = active, no number.

SMILES	NR2E3 ag-1	Myeloid diff MLP	T cell HTS	NR2E3 ag-2	FXN GAA850 act	GAA30 counter	FXN GAA850 conf
O=[N+]([O-])C(/C=C(/Cl)[N+](=O)[O-])=C(N1CCCCC1)N1CCCCC1	-3	i	185	14	0	.	.
O=C(O)c1ccc(N/N=C/c2cc3ccccc3nc2Cl)cc1	-3	i	278	-144	11*	120*	47*
COc1ccc(C(=O)N/N=C/c2ccc(OC)c(CN3CCCc4ccccc43)c2)cc1	0	i	612	-15	9.3*	20	7
Cc1ccc(Nc2nc3ccccc3[nH]2)nc1	-1	i	191	-75	9.4*	86*	43*
CCN1/C(=C/C(=O)c2ccco2)Sc2ccccc21	-1	i	301	1	2	.	.
Cc1cc2nc(-c3cccc(Cl)c3)c(Cc3ccsc3)n2c(C)c1Br	.	i	.	-15	.	.	.
COCCNC(=O)NC1(C(F)(F)F)Oc2ccc(Cl)cc2O1 (stereo not given)	1	i	223	5	15*	17	11*
COC(=O)[C@H](CC(C)C)NC(=O)CC[C@H]1O[C@@H](n2ccc(=O)[nH]c2=O)[C@H](O)[C@@H]1O	.	i	.	-4	.	.	.
Oc1ccc2c(c1)oc1cc(O)ccc12	2	i	430	-95	1	.	.
Cc1cc(=O)[nH]c(SCCCOc2ccccc2Cl)n1	2	i	342	-17	-2	.	.
COc1ccc(-c2cc(-c3cc(C)ccc3O)[nH]n2)cc1	1	i	225	-126	13*	53*	46*
COc1ccc(C2=Nn3c(nnc3C3CCCCC3)SC2)cc1OC	-1	+	684	35	13*	14	13*
N#CCSc1nc(N)c(C#N)c(C2CCCCC2)c1C#N	0	i	158	16	11*	15	19*
Cc1cccc(NC(=O)CSCC(=O)Nc2cc(C(F)(F)F)ccc2N2CCOCC2)c1	.	i	.	-21	14*	-1	9.4*
CCOCCOC(=O)c1[nH]c2c(c1C)C(=O)CC(c1ccc(OC)c(OC)c1)C2 (stereo not given)	3	i	210	-3	0	.	.
Brc1ccc(/C=N/Nc2ccccn2)cc1	4	i	280	-89	9.5*	105*	39*
S=c1nc(C2CC2)n(-c2ccccc2)[nH]1	5	i	427	4	2	.	.
CCCS(=O)(=O)NC(=O)C1(C)CCCN(C(=O)Cc2ccc3ccccc3c2)C1 (stereo not given)	.	i	.	3	1	.	.
Cc1nn2cc(-c3ccc(Cl)cc3)cnc2c1Cl	1	i	331	-41	7.7*	119*	37*
O=C(NC1CCCC1)C(c1ccsc1)N(Cc1ccccc1)C(=O)Cc1cccs1 (stereo not given)	-2	i	178	1	14*	14	19*
Cc1ccc(O)c(N/C=C/C(=O)c2ccc(F)cc2)c1	0	i	464	-65	11*	19	25*
O=c1cnnc(Nc2ccc(F)cc2)[nH]1	-2	i	172	-4	-1	.	.
CC(/C=C/c1ccco1)=N/NC(=O)Cc1cccs1	-2	i	161	-21	8.2*	37*	18*
COc1cc2oc(=O)cc(CN(Cc3ccccc3)Cc3ccccc3)c2cc1Cl	.	i	.	9	.	.	.
CCOc1ccc(CN2C(=O)c3ccccc3C2=O)cc1C(=O)Nc1nnc(SCC)s1	4	i	166	-28	1	.	.
SMILES	NR2E3 ag-1	Myeloid diff MLP	T cell HTS	NR2E3 ag-2	FXN GAA850 act	GAA30 counter	FXN GAA850 conf
CN1COc2ccc3ccccc3c2C1	-1	i	234	8	0	.	.
COc1ccccc1/C=N/Nc1nncc2ccccc12	1	i	243	-85	8.2*	104*	36*
O=C(O)c1ccc(/C=N/Nc2cccc(C(F)(F)F)c2)cc1	-1	i	856	-148	10*	99*	39*
N[C@@H](C(=O)N[C@@H]1C(=O)N2C(C(=O)O)=C(Cl)CS[C@H]12)c1ccccc1	-1	i	130	-35	0	.	.
CN(Cc1ccncc1)C(=O)[C@@H]1CCCN1C(=O)[C@@H]1CCCN1	.	i	.	6	.	.	.
CN(Cc1ccccc1C(F)(F)F)C(=O)C1CCC(=O)N(CC2CCCCC2)C1 (stereo not given)	.	i	.	2	0	.	.
NNC(=O)c1cccc(COc2ccc3c(c2)CCC3)c1	2	i	190	-208	9.2*	125*	42*
CCCCc1ccc(NC(=O)CC(C)(C)C)cc1	2	i	245	-106	7.8*	108*	38*
C[C@H](CO)N1C[C@H](C)[C@H](CN(C)S(=O)(=O)c2ccc(Cl)cc2)OCc2ccccc2-c2c(n(C)c3ccccc23)C1=O	.	i	.	35	12*	5	9.8*
O=C(O)c1ccccc1CC(CCc1ccccc1)C(=O)O (stereo not given)	.	i	.	-13	0	.	.
COc1ccccc1C(CNC(=O)c1cccc(S(=O)(=O)Nc2ccc(F)cc2)c1)N1CCCC1 (stereo not given)	.	i	.	-4	-4	.	.
COc1ccc(C(=O)CSC#N)cc1OC	1	i	486	-23	12*	8	32*
Cc1ccc(N=Nc2c(O)n(CN3CCOCC3)c3ccccc23)cc1	0	i	210	-115	7.7*	135*	50*
Cc1ccc([C@@H]2CC(=O)[C@@H]3CN(S(=O)(=O)c4ccc(C)cc4)[C@H](c4ccc(Cl)cc4)C[C@@H]3N2S(=O)(=O)c2ccc(C)cc2)cc1	.	i	.	-43	-2	.	.
COc1nc(=O)n(C2C=CC(=O)O2)cc1F (stereo not given)	.	?	.	41	14*	-20	0
CCCCC(CCC(=O)O)(C(=O)OCC)c1csc(Nc2ccccc2)n1 (stereo not given)	1	i	220	-15	-1	.	.
